Consider 15 molecules from ChEMBL document CHEMBL1132156, “Synthesis and structure-activity relationships of potential anticancer agents: alkylcarbamates of 3-(9-acridinylamino)-5-hydroxymethylaniline” (J Med Chem, 1999).

The test relates to HL-60. In words: In vitro inhibition of human leukemic HL-60 cell growth in culture. The format is functional, cell-based. Summed up: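 HL-60 cells were seeded at 5×10^4 cells/mL in RPMI 1640 with 10% heat-inactivated FBS, penicillin and streptomycin, at 37 °C in 5% CO2. Cells were exposed for 72 h to six or seven drug concentrations, run in duplicate. Viability was read by XTT-tetrazolium microculture absorbance, and IC50 was derived from median-effect plot analysis.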

Molecules are shown by their SMILES.

Consider `CC(C)COC(=O)Nc1cc(CO)cc(Nc2c3ccccc3nc3ccccc23)c1`, for which the IC50 was found to be 9 nM.
The figure for `CN(C)CCNC(=O)c1cccc2c(Nc3cc(N)cc(CO)c3)c3ccccc3nc12` is 130 nM; for `CCOC(=O)Nc1cc(CO)cc(Nc2c3ccccc3nc3c(Br)cccc23)c1` it is 130 nM; for `CCOC(=O)Nc1cc(CO)cc(Nc2c3ccccc3nc3c(C(=O)NC)cccc23)c1` it is 88 nM.
For `CCOC(=O)Nc1cc(CO)cc(Nc2c3ccccc3nc3c(Cl)cccc23)c1`, the IC50 is 67 nM.
The figure for `CCOC(=O)Nc1cc(CO)cc(Nc2c3cccc(C)c3nc3c(C(=O)NC)cccc23)c1` is 11 nM.
The figure for `COc1cccc2c(Nc3cc(N)cc(CO)c3)c3ccccc3nc12` is 11 nM.
The figure for `CCOC(=O)Nc1cc(CO)cc(Nc2c3cccc(OC)c3nc3c(C(=O)NC)cccc23)c1` is 32 nM.
Regarding `O=C(Nc1cc(CO)cc(Nc2c3ccccc3nc3ccccc23)c1)Oc1ccccc1`, it took 161 nM to reach half-maximal inhibition (IC50).
The figure for `Nc1cc(CO)cc(Nc2c3ccccc3nc3c([N+](=O)[O-])cccc23)c1` is 14000 nM; for `CNC(=O)c1cccc2c(Nc3cc(N)cc(CO)c3)c3cccc(OC)c3nc12` it is 120 nM.
The figure for `CCOC(=O)Nc1cc(CO)cc(Nc2c3ccccc3nc3c(C)cccc23)c1` is 4.7 nM; for `CCOC(=O)Nc1cc(CO)cc(Nc2c3ccccc3nc3c(F)cccc23)c1` it is 31 nM.
The figure for `CCOC(=O)Nc1cc(CO)cc(Nc2c3ccccc3nc3c([N+](=O)[O-])cccc23)c1` is 3800 nM.
With `CCOC(=O)Nc1cc(CO)cc(Nc2c3cccc(OC)c3nc3c(C(=O)NCCN(C)C)cccc23)c1`, half-maximal inhibition (IC50) was put at 9.7 nM.

Usually IC50 stands for the midpoint of a concentration-inhibition curve.
